Hits are enriched below; roughly 2.5% of the tested compounds scored in any of these assays.
N-glyco inh: increase of ERlucT glycosylation luciferase signal, primary screen, N-linked glycosylation inhibitor project, D54 ERlucT cells, luminescence, set 2 | AID 588692, 2011 | D54 ERlucT glycosylation luciferase reporter, 24 h; percent of 100 nM tunicamycin response | 360,000 compounds, 0.23% hits | reporter increase, % at 12.5 µM;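 active means mean luciferase reporter signal, scaled so untreated is 0 and the glycosylation-blocking control 100, at or above a set limit in every replicate; inconclusive means mean reaches the limit but not every replicate does; inactive means mean below the limit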;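 further: luciferase carries N-glycosylation sites so blocking glycosylation raises the light; 0% = median of neutral control wells and 100% = median of 100 nM tunicamycin wells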
AF4-AF9 inh: inhibitors of AF4 peptide binding to AF9, primary screen, biochemical, AlphaScreen, biotin-AF4 peptide, FLAG-AF9, single point | Protein AF-9 (Homo sapiens), P42568 | inhibition, % at 10 µM | 350,000 compounds, 0.47% hits;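 active means every replicate reaching a set inhibition limit, whatever the replicate mean, cut at about 25% in these data; inconclusive means mean inhibition reaches that limit but some replicates miss it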;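 further: 0% = plate neutral control median and 100% = total signal loss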
Target sequence (P42568 whole entry, looked up): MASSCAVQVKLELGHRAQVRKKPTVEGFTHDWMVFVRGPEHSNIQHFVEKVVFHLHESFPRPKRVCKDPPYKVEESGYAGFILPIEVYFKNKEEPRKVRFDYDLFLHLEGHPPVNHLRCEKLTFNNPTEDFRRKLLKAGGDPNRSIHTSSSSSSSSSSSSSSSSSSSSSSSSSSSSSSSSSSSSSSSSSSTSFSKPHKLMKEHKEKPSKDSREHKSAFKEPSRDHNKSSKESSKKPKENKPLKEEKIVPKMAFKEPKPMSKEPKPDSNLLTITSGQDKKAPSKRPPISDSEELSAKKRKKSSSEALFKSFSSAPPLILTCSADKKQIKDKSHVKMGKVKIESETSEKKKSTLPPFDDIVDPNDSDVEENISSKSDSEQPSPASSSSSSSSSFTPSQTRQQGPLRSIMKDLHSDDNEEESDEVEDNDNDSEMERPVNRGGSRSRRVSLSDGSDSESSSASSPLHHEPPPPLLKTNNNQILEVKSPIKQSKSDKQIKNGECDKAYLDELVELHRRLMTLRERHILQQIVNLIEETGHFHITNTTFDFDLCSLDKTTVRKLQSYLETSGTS
FN deposition inh: inhibitors of fibronectin matrix deposition, primary screen, AH1F cells, Alexa488-fibronectin fluorescence, plate reader; AH1F fibroblasts, overnight; inhibition, % at 12.6 µM; 350,000 compounds, 0.086% hits; AID 743247, 2014;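 active means mean inhibition across replicates of 30% or more, regardless of how many single replicates reach that level; inconclusive means mean under 30% yet at least half of replicates reach 30%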;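 further: positive control wells lacked labelled fibronectin entirely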
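Assay system: AH1F fibroblasts / Quantity: 10000 cells per well / Medium: DMEM plus 2% serum, read in PBS / Reagent: labelled fibronectin 24 nM / Dosing: single dose, pinned / Times: 1 h cell attachment, overnight exposure to compound and label / Signal: fluorescence, ex 485 nm, em 525 nm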
Env fusion inh: inhibitors of HIV-1 Env-driven cell-cell fusion, primary screen, HeLa-JRFL effector, CEM21 target cells, luciferase; inhibition, % at 12.3 µM; 360,000 compounds, 1.1% hits; AID 651610, 2012;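 active means mean replicate inhibition score of at least 50 and every replicate individually at or above 50; inconclusive means only one of the two criteria met; inactive means mean below 50 and not all replicates reaching 50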;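 further: 0% = plate neutral controls and 100% = maraviroc near 300 nM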
PAX8 inh HTS: inhibitors of PAX8-driven TPO luciferase reporter, primary screen, RMG-I cells, single concentration | 360,000 compounds, 1.2% hits | inhibition, % at 12.6 µM | SteadyGlo, 24 h;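 active means mean replicate inhibition at least 60% with every replicate also reaching 60%; inconclusive means only one of the two criteria is met; inactive means mean below 60% and not all replicates reaching 60%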;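 further: luciferase light reporting Pax8 driven TPO promoter activity; plate controls were median of neutral control wells for no effect and mitoxantrone controls for full effect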
EWS-Fli block: EWS/Fli-driven NR0B1 reporter inhibitors, primary screen, A673 cells, NR0B1 luciferase, luminescence, MLPCN library. inhibition, % at 12.6 µM. AID 651661, 2012. 350,000 compounds, 0.67% hits. viability-normalised;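 active means mean inhibition of at least 50% after viability correction, with every replicate also passing that limit; inconclusive means mean reaches 50% but only one of two replicates passes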;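 further: firefly luciferase signal divided by Alamar Blue viability fluorescence both relative to DMSO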
Alpha interfer: AlphaScreen signal interference counter-screen, dose response, artefact control, biochemical, cherry-picked samples, luminescence. shares compounds with AF4-AF9 inh. 530 compounds, 45% hits. AC50, µM (top dose mostly 12 µM), for the others: at the top dose activity change, negative = inhibition; cut-off not given, nearly all actives have AC50 up to about 14 µM
The depositor's hits bear a star; ? = inconclusive; . = no result shown; ! = repeats disagree; [ ] = another dose, or the depositor's remark.

SMILES	N-glyco inh	AF4-AF9 inh	FN deposition inh	Env fusion inh	PAX8 inh HTS	EWS-Fli block	Alpha interfer
COc1ccc(NC(=O)N(C)C[C@H]2OCCCC[C@H](C)Oc3ccc(NC(=O)Nc4ccc(F)cc4)cc3C(=O)N([C@@H](C)CO)C[C@@H]2C)cc1	.	3.4	.	-4.1[16.7 µM]	-0.7	0.8	.
CC1NC(=O)NC1CCCCCC(=O)Nc1ccc(F)c(Cl)c1 (stereo not drawn)	0.1	92.7*	-9.4	-3.3	8.4	1.6	0.605µM*
CCC(=O)N(C)C[C@H]1Oc2cc(C#Cc3ccncc3)ccc2S(=O)(=O)N([C@@H](C)CO)C[C@@H]1C	.	?	.	-21.0[16.7 µM]	.	1.6	-18.0%
CC1CCN(CC(=O)Nc2ccc(N3CCCCCC3)cc2)CC1	-1.2	52.9*	.	10.7	9.8	14.1	11.5µM*
OCCN1CCN(CCCN2c3ccccc3Sc3ccc(Cl)cc32)CC1	-0.1	39.8*	1.3	20.2	-10.0	21.1	-32.4%
COCC(=O)Nc1ccc2c(c1)C(=O)N(C)C[C@@H](OC)[C@@H](C)CN(Cc1cccnc1)[C@@H](C)CO2	.	1.7	1.3	.	-23.2	-1.2	.
C[C@@H]1CN(C)C(=O)Cc2ccccc2O[C@@H]1CN(C)S(C)(=O)=O	.	.	11.9	.	.	.	.
CC1CN(C(=O)/C=C/c2ccc([N+](=O)[O-])s2)CC(C)O1 (stereo not drawn)	23.7	0.4	0.0	-34.6	-11.0	28.7	.
CO[C@H]1CN(C)C(=O)c2cc(NC(=O)Nc3cccc(F)c3)ccc2OC[C@@H](C)NC[C@H]1C	.	1.6	-2.9	.	.	2.8	.
COc1ccc(C(=O)N/C(=C\c2cccc3ccccc23)C(=O)N2CCN(C)CC2)cc1OC	-0.4	2.5	11.6	3.2	5.6	4.2	.
CC(C)=CCc1cc(-c2oc3cc(O)cc(O)c3c(=O)c2O)ccc1O	-3.1	35.1*	.	.	.	-5.3	-42.3%
C[C@@H]1CCCCO[C@H](CN(C)Cc2ccc(C(F)(F)F)cc2)[C@@H](C)CN([C@H](C)CO)C(=O)c2cc(NC(=O)Nc3ccc(F)cc3)ccc2O1	.	-0.4	1.4	0.2[16.7 µM]	-0.7	7.4	.
CNC[C@H]1Oc2ccc(NC(=O)CCCN(C)C)cc2C(=O)N([C@@H](C)CO)C[C@H]1C	.	-19.3	-5.8	13.5[16.7 µM]	-14.4	8.6	.
Cc1cccc(Nc2cc(C)c3c(O)cccc3n2)c1C	-8.6	28.2*	1.0	-29.1	-63.4	-20.7	-29.6%
C[C@@H]1CN([C@H](C)CO)S(=O)(=O)c2ccc(C#CCN(C)C)cc2O[C@H]1CN(C)C	.	-1.1	2.4	-5.4[16.7 µM]	.	-2.6	.
CCOc1cc(N2CCOCC2)c(OCC)cc1NC(=O)c1ccc2ccccc2n1	2.9	37.6*	-15.9	-4.3	1.8	-44.1	-30.8%
COCC(=O)N1C[C@@H](C)[C@H](OC)CN(C)C(=O)c2ccc(NS(C)(=O)=O)cc2OC[C@@H]1C	.	-1.1	-0.7	-7.7[16.7 µM]	-5.8	-2.3	.
O=C1c2c(O)ccc(O)c2C(=O)c2c(NCCNCCO)ccc(NCCNCCO)c21	-19.6	96.6*	-0.3	58.0*	105.9*!	40.4	0.355µM*
Oc1c(C(Nc2cccc(C(F)(F)F)c2)c2ccncc2)ccc2cccnc12 (stereo not drawn)	-11.9	33.4*	-5.1	13.8	48.4	15.4	4.76µM*
CCOC(=O)c1c(-c2ccc(-c3ccccc3)cc2)csc1NC(=O)CNCCN(C)C	-4.9	31.5*	5.7	14.8	4.4	?	-32.0%
COc1ccccc1C#Cc1ccc2c(c1)O[C@@H](CN(C)Cc1cccnc1)[C@@H](C)CN([C@@H](C)CO)S2(=O)=O	.	5.7	7.6	.	23.9	16.7	.
CC(=O)N1N=C(c2ccc3ccccc3c2)OC1(C)C	1.1	.	3.2	-88.7	-18.6	.	.
CC(C)c1cccc(NC(=O)C[C@H]2CC[C@H]3[C@@H](COc4ccc(NC(=O)c5ccc(C#N)cc5)cc4C(=O)N3C)O2)c1	.	-1.9	25.8	4.8[16.7 µM]	9.4	3.5	.
O=C(NC1CC1)C(=O)c1c[nH]c2ccccc12	1.7	-0.1	1.6	-12.5	-11.2	.	.

From PubChem
